Reference: ChEMBL document CHEMBL4382268, “Glycyrrhetinic acid derivatives containing aminophosphonate ester species as multidrug resistance reversers that block the NF-κB pathway and cell proliferation” (Bioorg Med Chem Lett, 2018)
pIC50: −log10 of the molar value. Active and inactive are the calls of the source. No cut-off for these calls is given here.

Key:
L02 = assay: Antiproliferative activity against human HL-7702 cells after 48 hrs by MTT assay; assay type: functional, cell-based; settings: L02, 48 h
Method in brief: (§1)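 MTT read-out of antiproliferative activity across cancer lines HepG-2, NCI-H460, MGC-803, A549 and MG-63 and normal liver line HL-7702. IC50 given as mean ± S.D. of three separate experiments, each run in triplicate.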

NCI-H460 = assay: Antiproliferative activity against human NCI-H460 cells after 48 hrs by MTT assay; assay type: functional, cell-based; settings: NCI-H460, 48 h; method in brief: as §1
MGC-803 = assay: Antiproliferative activity against human MGC803 cells after 48 hrs by MTT assay; assay type: functional, cell-based; settings: MGC-803, 48 h; method in brief: as §1
MG-63 = assay: Antiproliferative activity against human MG63 cells after 48 hrs by MTT assay; assay type: functional, cell-based; settings: MG-63, 48 h; method in brief: as §1
[1] = molecular target: T1, Inhibitor of NF-kappa-B kinase alpha/beta (Homo sapiens) (UniProt O14920+O15111); assay: Inhibition of IKKalpha/beta-mediated IkappaBalpha phosphorylation in human A549 cells after 24 hrs by Western blot analysis; assay type: cell-based
Method in brief: (§2)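 A549 cells exposed to 5, 10 and 20 µM for 24 h. Western blots probed for NF-κB, p-IκBα, IκBα and p-IKKα/β, with GAPDH as internal control. Three experiments, representative blot shown.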

[2] = molecular target: T1, Inhibitor of NF-kappa-B kinase alpha/beta (Homo sapiens); assay: Inhibition of IKKalpha/beta phosphorylation in human A549 cells up to 20 uM after 24 hrs by Western blot analysis; assay type: cell-based; method in brief: as §2
A549 [3] = assay: Reduction in IkappaBalpha level in human A549 cells up to 20 uM after 24 hrs by Western blot analysis; assay type: functional, cell-based; method in brief: as §2
SK-OV-3 = assay: Growth inhibition of cisplatin sensitive human SKOV3 cells after 48 hrs by MTT assay; assay type: functional, cell-based; settings: SK-OV-3, 48 h
Method in brief: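 MTT growth inhibition in the paired ovarian lines, cisplatin-sensitive SK-OV-3 and cisplatin-resistant SK-OV-3/CDDP. IC50 given as mean ± S.D. of three separate experiments, each in triplicate.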

[4] = Selectivity ratio of IC50 for cisplatin-resistant human SKOV3/DDP cells to IC50 for cisplatin sensitive human SKOV3 cells; assay type: functional
Method in brief: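 IC50 determined in resistant SK-OV-3/CDDP cells divided by IC50 in parental SK-OV-3 cells. Each IC50 by MTT, three separate experiments each in triplicate.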

A549 [5] = assay: Induction of apoptosis in human A549 cells assessed as early apoptotic cells at 5 uM after 24 hrs by annexin V-FITC/propidium iodide staining-based flow cytometry analysis (reference value: 1.28%); assay type: functional
Method in brief: (§3)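 A549 cells treated at 5, 10 and 20 µM for 24 h, then harvested and stained with Annexin V-FITC and PI. Flow cytometry quadrants: Q1 necrotic, Q2 late apoptotic/necrotic, Q3 early apoptotic, Q4 living. Performed three times.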

A549 [6] = assay: Induction of apoptosis in human A549 cells assessed as late apoptotic cells at 5 uM after 24 hrs by annexin V-FITC/propidium iodide staining-based flow cytometry analysis (reference value: 2.20%); assay type: functional; method in brief: as §3
A549 [7] = assay: Induction of apoptosis in human A549 cells assessed as necrotic apoptotic cells at 5 uM after 24 hrs by annexin V-FITC/propidium iodide staining-based flow cytometry analysis (reference value: 0.520%); assay type: functional; method in brief: as §3
A549 [8] = assay: Induction of apoptosis in human A549 cells assessed as viable cells at 5 uM after 24 hrs by annexin V-FITC/propidium iodide staining-based flow cytometry analysis (reference value: 96.0%); assay type: functional; settings: A549, 24 h, read-out: Activity; method in brief: as §3
A549 [9] = assay: Induction of apoptosis in human A549 cells assessed as early apoptotic cells at 10 uM after 24 hrs by annexin V-FITC/propidium iodide staining-based flow cytometry analysis (reference value: 1.28%); assay type: functional; method in brief: as §3
A549 [10] = assay: Induction of apoptosis in human A549 cells assessed as viable cells at 10 uM after 24 hrs by annexin V-FITC/propidium iodide staining-based flow cytometry analysis (reference value: 96.0%); assay type: functional; settings: A549, 24 h, read-out: Activity; method in brief: as §3
A549 [11] = assay: Induction of apoptosis in human A549 cells assessed as early apoptotic cells at 20 uM after 24 hrs by annexin V-FITC/propidium iodide staining-based flow cytometry analysis (reference value: 1.28%); assay type: functional; method in brief: as §3
A549 [12] = assay: Induction of apoptosis in human A549 cells assessed as late apoptotic cells at 20 uM after 24 hrs by annexin V-FITC/propidium iodide staining-based flow cytometry analysis (reference value: 2.20%); assay type: functional; method in brief: as §3
A549 [13] = assay: Cell cycle arrest in human A549 cells assessed as accumulation at G1 phase at 5 uM after 24 hrs by propidium iodide staining based flow cytometry (reference value: 47.0%); assay type: functional
A549 [14] = assay: Cell cycle arrest in human A549 cells assessed as accumulation at G2 phase at 5 uM after 24 hrs by propidium iodide staining based flow cytometry (reference value: 14.1%); assay type: functional
A549 [15] = assay: Cell cycle arrest in human A549 cells assessed as accumulation at G1 phase at 10 uM after 24 hrs by propidium iodide staining based flow cytometry (reference value: 47.0%); assay type: functional
A549 [16] = assay: Cell cycle arrest in human A549 cells assessed as accumulation at G2 phase at 10 uM after 24 hrs by propidium iodide staining based flow cytometry (reference value: 14.1%); assay type: functional
A549 [17] = assay: Cell cycle arrest in human A549 cells assessed as accumulation at S phase at 10 uM after 24 hrs by propidium iodide staining based flow cytometry (reference value: 38.76%); assay type: functional
A549 [18] = assay: Cell cycle arrest in human A549 cells assessed as accumulation at G1 phase at 20 uM after 24 hrs by propidium iodide staining based flow cytometry (reference value: 47.0%); assay type: functional
A549 [19] = assay: Cell cycle arrest in human A549 cells assessed as accumulation at G2 phase at 20 uM after 24 hrs by propidium iodide staining based flow cytometry (reference value: 14.1%); assay type: functional
A549 [20] = assay: Cell cycle arrest in human A549 cells assessed as accumulation at S phase at 20 uM after 24 hrs by propidium iodide staining based flow cytometry (reference value: 38.76%); assay type: functional
A549 [21] = assay: Induction of apoptosis in human A549 cells assessed as hyper condensed nuclei at 5 to 20 uM after 24 hrs by Hoechst […] staining based fluorescence microscopic method; assay type: functional, cell-based
Method in brief: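 After 24 h exposure at 5, 10 and 20 µM, A549 cells harvested and stained with Hoechst 33258. Nuclear morphology, including brightly stained hypercondensed nuclei, inspected against untreated control. Three experiments.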

A549 [22] = assay: Antimigratory activity against human A549 cells after 24 hrs by crystal violet staining based fluorescence microscopic analysis; assay type: functional, cell-based
Method in brief: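 Transwell migration of A549 cells incubated at 5, 10 and 20 µM for 24 h. Performed three times, representative images shown.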

A549 [23] = assay: Induction of mitochondrial membrane potential loss in human A549 cells at 5 to 20 uM after 24 hrs by JC-1 staining-based fluorescence microscopic analysis; assay type: functional, cell-based
Method in brief: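 A549 cells treated at 5, 10 and 20 µM for 24 h, then loaded with JC-1 probe for 30 min. Red J-aggregate and green J-monomer fluorescence viewed by fluorescence microscopy. Three experiments.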

A549 [24] = assay: Induction of ROS generation in human A549 cells at 5 to 20 uM after 24 hrs by DCFH-DA staining-based fluorescence microscopic analysis; assay type: functional, cell-based
Method in brief: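 Intracellular ROS in A549 cells after 24 h incubation, using DCF-DA probe. Green cytoplasmic fluorescence viewed by fluorescence microscopy against untreated control. Three experiments.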

Compound: CCOP(=O)(OCC)C(Nc1ccc(CC(=O)NCCCCNC(=O)[C@@]2(C)CC[C@]3(C)CC[C@]4(C)C(=CC(=O)[C@@H]5[C@@]6(C)CC[C@H](OC(C)=O)C(C)(C)[C@@H]6CC[C@]54C)[C@@H]3C2)cc1)c1ccc(F)cc1 (some centres undefined)
- pIC50 (L02): < 4.30
- pIC50 (NCI-H460): 5.08
- pIC50 (MGC-803): 5.06
- pIC50 (MG-63): 5.05
- inhibition [1]: Dose-dependent effect
- inhibition [2]: Active
- Activity (A549 [3]): Active
- pIC50 (SK-OV-3): 5.01
- Ratio IC50 [4]: 0.92
- Activity (A549 [5]): 1.96%
- Activity (A549 [6]): 11.6%
- Activity (A549 [7]): 0.09%
- viability at 5 µM (A549 [8]): 86.4%
- Activity (A549 [9]): 19.1%
- viability at 10 µM (A549 [10]): 57.9%
- Activity (A549 [11]): 19.5%
- Activity (A549 [12]): 39.7%
- Activity (A549 [13]): 59.91%
- Activity (A549 [14]): 0%
- Activity (A549 [15]): 46.5%
- Activity (A549 [16]): 9.9%
- Activity (A549 [17]): 43.6%
- Activity (A549 [18]): 43.02%
- Activity (A549 [19]): 2.66%
- Activity (A549 [20]): 54.32%
- Activity (A549 [21]): Active
- Activity (A549 [22]): Dose-dependent effect
- Activity (A549 [23]): Active
- Activity (A549 [24]): Active
